Published values collected from several papers.
Protocols differ between the studies behind these lines.
REN: Renin (REN, Homo sapiens, UniProt P00797)
CDK4: Cyclin-dependent kinase 4 (CDK4, Homo sapiens, UniProt P11802)

With `N=C(N)c1ccc2cc(OC(=O)c3ccc(N=C(N)N)cc3)ccc2c1` the inhibition was 45% (REN; enzyme activity, inhibitor; 10 µM).
`CCOC(=O)[C@H]1Cc2c(cc([N+](=O)[O-])cc2[N+](=O)[O-])[C@@H](O)[C@@]12C(=O)Nc1ccc(F)cc12` has an inhibition of 53.9% (CDK4; cell-free assay, inhibitor, TR-FRET; 1 µM).
`COc1cc(Nc2ncc(F)c(Nc3ccc4c(n3)NC(=O)C(C)(C)O4)n2)cc(OC)c1OC` gave an inhibition of 59% (Serine/threonine-protein kinase DCLK1 (DCLK1, Homo sapiens, UniProt O15075); binding; 10 µM).
`c1ccc(C(NCCNC(c2ccccc2)c2ccccc2)c2ccccc2)cc1` has an inhibition of 30% (REN; enzyme activity, inhibitor; 10 µM).
`Cn1cc(-c2cc(F)cc(N3CCn4c(cc5c4CCCC5)C3=O)c2CO)cc(Nc2ccc(N3CCN(C4COC4)CC3)cn2)c1=O` has an inhibition of 13% (Serine/threonine-protein kinase 3 (STK3, Homo sapiens, UniProt Q13188); enzyme activity, inhibitor; 0.1 µM).
`CCOC(=O)[C@H]1Cc2c(cc([N+](=O)[O-])cc2[N+](=O)[O-])[C@@H](O)[C@@]12C(=O)Nc1ccc(C)cc12` gave an inhibition of 67.8% (CDK4; cell-free assay, inhibitor, TR-FRET; 1 µM).
`COCCCOc1cc(C[C@@H](C[C@H](N)[C@@H](O)C[C@H](C(=O)NCC(C)(C)C(N)=O)C(C)C)C(C)C)ccc1OC` has an inhibition of 0% (REN; enzyme activity, inhibitor; 100 pM).
The inhibition of `Cc1ncc(C)n2nc(/C=C/c3nc(N4CCCC4)cc(N4CCOCC4)n3)nc12` is reported as 2% (Amine oxidase [flavin-containing] A (Maoa, Rattus norvegicus, UniProt P21396); ligand displacement; 10 µM).
With `CCOC(=O)c1ccc(OC(=O)CCCCCNC(=N)N)cc1` the inhibition was 0% (REN; enzyme activity, inhibitor; 10 µM).
`CCOC(=O)[C@H]1Cc2c(cc([N+](=O)[O-])cc2[N+](=O)[O-])[C@@H](O)[C@@]12C(=O)Nc1ccc(Cl)cc12` has an inhibition of 70.2% (CDK4; cell-free assay, inhibitor, TR-FRET; 1 µM).
With `CC(C)C[C@H](NC(=O)[C@H](Cc1ccccc1)NC(=O)c1cnccn1)B(O)O` the inhibition was 72.4% (GZMA (Homo sapiens, UniProt P12544); enzyme activity, inhibitor; 33 µM).
With `CCOC(=O)[C@H]1Cc2c(cc([N+](=O)[O-])cc2[N+](=O)[O-])[C@@H](O)[C@@]12C(=O)Nc1cc(Cl)ccc12` the inhibition was 61.2% (CDK4; cell-free assay, inhibitor, TR-FRET; 1 µM).
`C#Cc1n[nH]c2c(-c3cn(C(C)c4ccccn4)c(=O)[nH]c3=O)cc(F)cc12` (stereo not shown) gave an inhibition of 6.8% (Tyrosine-protein kinase Fer (FER, Homo sapiens, UniProt P16591); enzyme activity, inhibitor; 1 µM).
